From ChEMBL document CHEMBL5137129, “Anti-HIV Macrocyclic Daphnane Orthoesters with an Unusual Macrocyclic Ring from Edgeworthia chrysantha” (J Nat Prod, 2022)

Assays:
MT4 = assay: Cytotoxicity against human MT4 cells assessed as inhibition of cell growth by measuring ATP by CellTiter-Glo luminescent cell viability assay; format: toxicity, cell-based
Summary of the method: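 MT4 cells were cultured in parallel with the anti-HIV-1 cultures (NL4-3, MOI 0.001, 4 days, medium with compound refreshed at 48 h). Viability was read as ATP of metabolically active cells by CellTiter-Glo luminescence. Dose-response curves came from three independent experiments.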

[1] = test system: Human immunodeficiency virus 1; assay: Anti-HIV activity against Human immunodeficiency virus 1 […] infected in human MT4 cells assessed as inhibition of viral infection measured after 4 days by serial dilution based p24 ELISA analysis; format: functional, organism-based; conditions: Human immunodeficiency virus 1, MT4, 96 h
Summary of the method: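 HIV-1 NL4-3 at MOI 0.001 infected MT4 cells with compounds present at various concentrations (4-fold serial dilutions across the inhibitory phase). Fresh compound-containing medium was added 48 h post-infection. Replication was read by p24 ELISA at 4 days post-infection. Dose-response curves came from three independent experiments.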

Structure (SMILES) | IC50 (MT4) [nM] | EC50 [1] [nM]
C=C(C)[C@]12C[C@@H](COC(=O)c3ccccc3)[C@@]34OC5(O[C@@H]1[C@@H]3[C@@H]1O[C@]1(CO)[C@@H](O)[C@@]1(O)[C@H]4[C@H]([C@H](C)[C@@H]1OC(=O)c1ccccc1)[C@H](C)CCCCCC[C@H]5O)O2 | > 32 | –
C=C(C)[C@@]12OC34CCC/C=C\CCCC[C@H](CCC)[C@@H]5[C@@H]6[C@]7(O[C@]5(C)OC7=O)[C@H](O)[C@@]5(CO)O[C@H]5[C@@H]([C@H]1O3)[C@]6(O4)[C@H](COC(=O)c1ccccc1)[C@H]2OC(C)=O | > 32 | > 32
C=C(C)[C@@]12OC34CCC/C=C\CCCC[C@H](CCC)[C@@H]5[C@@H]6[C@]7(O[C@]5(C)OC7=O)[C@H](O)[C@@]5(CO)O[C@H]5[C@@H]([C@H]1O3)[C@]6(O4)[C@H](C)[C@H]2OC(C)=O | > 32 | > 32
C=C(C)[C@@]12OC34CCC/C=C\CCCC[C@H](CCC)[C@@H]5[C@@H]6[C@]7(O[C@]5(C)OC7=O)[C@H](O)[C@@]5(CO)O[C@H]5[C@@H]([C@H]1O3)[C@]6(O4)[C@H](COC(=O)C(C)C)[C@H]2OC(C)=O | > 32 | 29.3
C=C(C)[C@@]12OC34CCC/C=C\CCCC[C@H](CCC)[C@H]5[C@H](C)C(=O)[C@@]6(O)[C@H](O)[C@@]7(CO)O[C@H]7[C@@H]([C@H]1O3)[C@](O4)([C@H](C)[C@H]2OC(C)=O)[C@H]56 | > 32 | 8.4
C=C(C)[C@@]12OC34CCC/C=C\CCCC[C@H](CCC)[C@H]5[C@H](C)C(=O)[C@@]6(O)[C@H](O)[C@@]7(CO)O[C@H]7[C@@H]([C@H]1O3)[C@](O4)([C@H](COC(=O)C(C)C)[C@H]2OC(C)=O)[C@H]56 | 21.3 | 2.9
